ChEMBL document CHEMBL1914368, “Imidazo[1,5-a]quinoxalines as irreversible BTK inhibitors for the treatment of rheumatoid arthritis” (Bioorg Med Chem Lett, 2011)
The source made the active and inactive calls. No cut-off for these calls is given here.

Tests used:
[1] = target: Receptor-interacting serine/threonine-protein kinase 2 (Homo sapiens) (UniProt O43353); test: Inhibition of RIPK2 relative to control; conditions: concentration not given here
[2] = target: Tyrosine-protein kinase Mer (Homo sapiens) (UniProt Q12866); test: Inhibition of MERTK relative to control; conditions: concentration not given here
[3] = target: Tyrosine-protein kinase Fyn (Homo sapiens, UniProt P06241); test: Inhibition of FYN relative to control
[4] = target: Tyrosine-protein kinase Blk (Homo sapiens, UniProt P51451); test: Inhibition of BLK relative to control
Ephrin type-A receptor 8 = Ephrin type-A receptor 8 (Homo sapiens, UniProt P29322); test: (§1) Inhibition of EPHA8 relative to control
Chain of Ephrin type-A receptor 8 (P29322 whole entry): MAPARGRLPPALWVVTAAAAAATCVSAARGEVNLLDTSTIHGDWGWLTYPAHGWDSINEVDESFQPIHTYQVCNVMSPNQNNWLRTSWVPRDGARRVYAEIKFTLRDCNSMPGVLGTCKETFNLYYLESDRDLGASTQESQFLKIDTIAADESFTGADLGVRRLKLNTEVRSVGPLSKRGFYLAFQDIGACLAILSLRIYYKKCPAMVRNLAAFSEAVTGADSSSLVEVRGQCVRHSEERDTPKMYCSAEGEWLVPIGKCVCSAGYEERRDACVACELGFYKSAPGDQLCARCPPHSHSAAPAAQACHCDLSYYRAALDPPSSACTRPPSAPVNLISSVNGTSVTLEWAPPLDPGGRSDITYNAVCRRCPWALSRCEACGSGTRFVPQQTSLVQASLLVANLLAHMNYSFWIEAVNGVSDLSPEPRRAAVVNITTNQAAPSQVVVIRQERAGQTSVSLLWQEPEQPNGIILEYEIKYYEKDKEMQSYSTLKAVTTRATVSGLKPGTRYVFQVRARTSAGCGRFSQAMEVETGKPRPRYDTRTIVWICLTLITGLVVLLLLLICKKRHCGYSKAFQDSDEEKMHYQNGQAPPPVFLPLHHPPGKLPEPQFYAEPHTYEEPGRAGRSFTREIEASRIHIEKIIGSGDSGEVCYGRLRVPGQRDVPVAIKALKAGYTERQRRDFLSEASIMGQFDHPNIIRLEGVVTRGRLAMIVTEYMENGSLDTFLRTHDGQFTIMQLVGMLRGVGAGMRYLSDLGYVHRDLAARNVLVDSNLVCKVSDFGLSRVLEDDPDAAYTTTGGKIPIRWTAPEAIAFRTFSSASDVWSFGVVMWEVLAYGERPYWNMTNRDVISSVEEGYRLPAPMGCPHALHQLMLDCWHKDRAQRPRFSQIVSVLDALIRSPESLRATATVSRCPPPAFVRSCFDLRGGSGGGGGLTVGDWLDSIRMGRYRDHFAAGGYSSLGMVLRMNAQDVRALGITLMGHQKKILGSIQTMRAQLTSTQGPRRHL

[5] = target: Ephrin type-A receptor 8 (Homo sapiens) (UniProt P29322); test: as §1; conditions: concentration not given here
Chain of Ephrin type-A receptor 8 (Homo sapiens) (P29322 whole entry): as above

[6] = Oral bioavailability in mouse at 10 mg/kg; type: ADME, organism-based; conditions: in vivo
Outline: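 Mouse pharmacokinetics from single dosing at 2 mg/kg iv and 10 mg/kg po. The study derived AUC, T1/2, clearance, Vss, Tmax, Cmax and oral bioavailability (%F) from the paired iv and po arms.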

[7] = target: Insulin receptor (Homo sapiens) (UniProt P06213); test: Inhibition of INSR relative to control; conditions: concentration not given here
[8] = target: Vascular endothelial growth factor receptor 1 (Homo sapiens) (UniProt P17948); test: Inhibition of FLT1 relative to control; conditions: concentration not given here
[9] = target: Focal adhesion kinase 1 (Homo sapiens) (UniProt Q05397); test: Inhibition of PTK2 relative to control; conditions: concentration not given here
[10] = target: Tyrosine-protein kinase ABL1 (Homo sapiens, UniProt P00519); test: Inhibition of Abl1 relative to control
[11] = target: Tyrosine-protein kinase SYK (Homo sapiens) (UniProt P43405); test: Inhibition of SYK relative to control; conditions: concentration not given here
Mus musculus [12] = test: Antiarthritic activity in DBA/1 JBomTac mouse collagen-induced arthritis model assessed as inhibition of disease progression at 1 mg/kg, po qd measured on day 19 to 22; type: functional, organism-based; parameters: dose 1 mg/kg
Outline: (§2)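 Semi-therapeutic collagen-induced arthritis model. Blinded paw scoring used a 0–4 scale, reported as mean and SEM. Comparison to vehicle used Student's t-test, P <0.05.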

[13] = target: Tyrosine-protein kinase Fer (Homo sapiens) (UniProt P16591); test: Inhibition of FER relative to control; conditions: concentration not given here
Chain of Tyrosine-protein kinase Fer (Homo sapiens) (P16591 whole entry, looked up): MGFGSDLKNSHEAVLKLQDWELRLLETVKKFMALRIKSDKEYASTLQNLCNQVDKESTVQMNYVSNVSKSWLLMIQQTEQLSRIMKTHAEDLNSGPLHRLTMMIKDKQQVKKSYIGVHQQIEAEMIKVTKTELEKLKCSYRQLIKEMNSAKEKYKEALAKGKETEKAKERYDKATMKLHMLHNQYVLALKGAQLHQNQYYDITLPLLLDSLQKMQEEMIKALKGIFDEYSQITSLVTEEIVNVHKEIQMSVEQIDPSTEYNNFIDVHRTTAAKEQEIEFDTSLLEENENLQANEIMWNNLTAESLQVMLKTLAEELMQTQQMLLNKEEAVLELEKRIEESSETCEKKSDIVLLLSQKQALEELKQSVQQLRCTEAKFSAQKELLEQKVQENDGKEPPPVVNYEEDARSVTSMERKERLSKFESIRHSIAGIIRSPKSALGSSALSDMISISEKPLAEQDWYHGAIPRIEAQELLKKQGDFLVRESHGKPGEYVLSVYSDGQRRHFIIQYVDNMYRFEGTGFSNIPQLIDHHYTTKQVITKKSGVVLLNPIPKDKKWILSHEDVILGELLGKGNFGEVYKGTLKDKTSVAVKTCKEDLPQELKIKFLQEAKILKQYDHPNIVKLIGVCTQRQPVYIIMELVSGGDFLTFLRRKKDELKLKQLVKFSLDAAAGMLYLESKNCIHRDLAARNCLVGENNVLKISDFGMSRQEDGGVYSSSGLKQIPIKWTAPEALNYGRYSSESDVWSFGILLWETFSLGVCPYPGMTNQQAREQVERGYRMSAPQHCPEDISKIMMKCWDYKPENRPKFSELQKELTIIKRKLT

Ephrin type-B receptor 3 = Ephrin type-B receptor 3 (Homo sapiens, UniProt P54753); test: (§3) Inhibition of EPHB3 relative to control
[14] = target: Ephrin type-B receptor 3 (Homo sapiens) (UniProt P54753); test: as §3; conditions: concentration not given here
[15] = target: Proto-oncogene tyrosine-protein kinase receptor Ret (Homo sapiens) (UniProt P07949); test: Inhibition of RET relative to control; conditions: concentration not given here
[16] = target: Mitogen-activated protein kinase 14 (Homo sapiens) (UniProt Q16539); test: Inhibition of MAPK14 relative to control; conditions: concentration not given here
[17] = target: Receptor tyrosine-protein kinase erbB-2 (Homo sapiens) (UniProt P04626); test: Inhibition of HER2 relative to control; conditions: concentration not given here
[18] = target: High affinity nerve growth factor receptor (Homo sapiens) (UniProt P04629); test: Inhibition of NTRK1 relative to control; conditions: concentration not given here
[19] = target: Serine/threonine-protein kinase B-raf (Homo sapiens) (UniProt P15056); test: Inhibition of B-Raf relative to control; conditions: concentration not given here
Chain of Serine/threonine-protein kinase B-raf (Homo sapiens) (P15056 whole entry): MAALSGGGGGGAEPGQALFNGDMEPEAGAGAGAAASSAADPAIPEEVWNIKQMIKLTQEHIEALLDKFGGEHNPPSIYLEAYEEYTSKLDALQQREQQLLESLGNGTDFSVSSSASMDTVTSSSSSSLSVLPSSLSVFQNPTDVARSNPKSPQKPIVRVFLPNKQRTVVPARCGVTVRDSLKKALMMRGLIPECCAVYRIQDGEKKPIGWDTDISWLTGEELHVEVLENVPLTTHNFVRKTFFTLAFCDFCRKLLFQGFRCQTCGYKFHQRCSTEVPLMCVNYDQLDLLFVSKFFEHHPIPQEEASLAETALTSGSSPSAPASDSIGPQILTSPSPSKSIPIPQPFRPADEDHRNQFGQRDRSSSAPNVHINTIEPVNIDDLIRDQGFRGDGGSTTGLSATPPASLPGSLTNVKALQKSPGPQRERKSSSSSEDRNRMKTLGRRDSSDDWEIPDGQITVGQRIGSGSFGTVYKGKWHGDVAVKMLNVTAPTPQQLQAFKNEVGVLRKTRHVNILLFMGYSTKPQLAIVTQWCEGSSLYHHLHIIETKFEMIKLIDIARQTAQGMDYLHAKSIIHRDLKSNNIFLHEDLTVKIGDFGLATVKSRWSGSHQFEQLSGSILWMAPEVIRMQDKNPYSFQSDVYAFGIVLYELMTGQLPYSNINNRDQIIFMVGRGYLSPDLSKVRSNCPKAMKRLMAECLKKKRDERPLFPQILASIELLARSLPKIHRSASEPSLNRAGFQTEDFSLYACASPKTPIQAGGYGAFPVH

[20] = Half life in mouse at 2 mg/kg, iv; type: ADME, organism-based; parameters: dose 2 mg/kg, route intravenous; conditions: in vivo
[21] = target: T1, Aryl hydrocarbon receptor (Mus musculus, UniProt P30561); test: Agonist activity at Ah receptor in genetically engineered mouse cells expressing firefly luciferase gene by CALUX transactivational assay; type: functional
T1 sequence (P30561 whole entry): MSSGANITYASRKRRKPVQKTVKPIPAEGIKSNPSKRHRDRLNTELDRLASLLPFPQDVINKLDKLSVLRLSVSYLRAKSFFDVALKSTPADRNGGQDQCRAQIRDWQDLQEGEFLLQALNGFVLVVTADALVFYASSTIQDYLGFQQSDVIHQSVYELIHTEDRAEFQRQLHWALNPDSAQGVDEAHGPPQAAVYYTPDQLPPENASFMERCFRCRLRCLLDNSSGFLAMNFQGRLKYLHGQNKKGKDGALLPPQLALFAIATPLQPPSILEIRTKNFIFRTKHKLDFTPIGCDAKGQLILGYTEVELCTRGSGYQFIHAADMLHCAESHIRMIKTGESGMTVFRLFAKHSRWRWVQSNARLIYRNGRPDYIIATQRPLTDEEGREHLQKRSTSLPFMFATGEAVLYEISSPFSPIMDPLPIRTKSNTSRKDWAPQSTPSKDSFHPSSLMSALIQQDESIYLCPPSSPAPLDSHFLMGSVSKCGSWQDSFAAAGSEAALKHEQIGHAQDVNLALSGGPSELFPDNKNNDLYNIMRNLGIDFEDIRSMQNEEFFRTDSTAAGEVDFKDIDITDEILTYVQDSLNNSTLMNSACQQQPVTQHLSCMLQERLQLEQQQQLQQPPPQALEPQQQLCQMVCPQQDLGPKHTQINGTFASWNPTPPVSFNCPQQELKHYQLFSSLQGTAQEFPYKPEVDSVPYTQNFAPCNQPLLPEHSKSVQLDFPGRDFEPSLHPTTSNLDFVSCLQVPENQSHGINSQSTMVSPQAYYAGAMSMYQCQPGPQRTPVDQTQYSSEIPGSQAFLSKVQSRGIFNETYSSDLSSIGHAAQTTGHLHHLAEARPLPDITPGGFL

[22] = target: Mitogen-activated protein kinase 9 (Homo sapiens) (UniProt P45984); test: Inhibition of JNK2 relative to control; conditions: concentration not given here
Chain of Mitogen-activated protein kinase 9 (Homo sapiens) (P45984 whole entry, looked up): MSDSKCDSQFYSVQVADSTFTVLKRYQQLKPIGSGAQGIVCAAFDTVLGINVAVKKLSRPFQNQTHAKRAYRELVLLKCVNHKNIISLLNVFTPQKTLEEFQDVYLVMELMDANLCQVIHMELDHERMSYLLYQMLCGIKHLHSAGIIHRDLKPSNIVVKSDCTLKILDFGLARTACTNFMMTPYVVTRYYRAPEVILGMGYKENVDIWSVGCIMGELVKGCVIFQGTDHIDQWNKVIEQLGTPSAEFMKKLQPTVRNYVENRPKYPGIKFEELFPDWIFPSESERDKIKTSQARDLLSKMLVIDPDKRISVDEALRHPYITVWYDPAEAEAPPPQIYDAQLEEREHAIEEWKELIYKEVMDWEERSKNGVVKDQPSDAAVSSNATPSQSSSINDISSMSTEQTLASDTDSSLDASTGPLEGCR

[23] = target: Serine/threonine-protein kinase mTOR (Homo sapiens) (UniProt P42345); test: Inhibition of FRAP1 relative to control; conditions: concentration not given here
[24] = target: Tyrosine-protein kinase Fgr (Homo sapiens) (UniProt P09769); test: Inhibition of FGR relative to control; conditions: concentration not given here
Chain of Tyrosine-protein kinase Fgr (Homo sapiens) (P09769 2-529 limits assumed): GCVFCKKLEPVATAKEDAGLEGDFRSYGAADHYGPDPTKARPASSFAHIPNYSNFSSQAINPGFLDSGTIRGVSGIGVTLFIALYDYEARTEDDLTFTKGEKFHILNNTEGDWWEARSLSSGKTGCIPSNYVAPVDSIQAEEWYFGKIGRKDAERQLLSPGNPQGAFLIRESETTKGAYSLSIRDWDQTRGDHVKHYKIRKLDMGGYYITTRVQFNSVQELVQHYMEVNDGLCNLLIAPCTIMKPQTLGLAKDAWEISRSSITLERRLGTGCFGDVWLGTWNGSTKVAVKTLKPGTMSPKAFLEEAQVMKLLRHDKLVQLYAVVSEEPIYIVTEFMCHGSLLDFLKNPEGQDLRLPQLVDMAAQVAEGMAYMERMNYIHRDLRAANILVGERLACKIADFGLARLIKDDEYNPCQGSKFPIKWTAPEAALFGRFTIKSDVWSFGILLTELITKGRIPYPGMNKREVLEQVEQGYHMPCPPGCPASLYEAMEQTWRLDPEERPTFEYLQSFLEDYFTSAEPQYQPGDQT

Mus musculus [25] = test: Antiarthritic activity in C57BL/6 mouse assessed as inhibition of T-independent type 2 antigen-induced NP-specific IgM antibody titer production administered qd for 7 days by ELISA; type: functional, organism-based; conditions: C57BL6
Outline: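 Female C57BL/6 mice, 8–10 weeks old, immunized ip with NP(109)-Ficoll (TI-2 antigen). Compound or vehicle given po daily for 7 days, starting 1 day before immunization. Serum was collected 6 days after immunization, and NP-specific IgM and IgG3 titers were measured by ELISA.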

[26] = target: Receptor tyrosine-protein kinase erbB-4 (Homo sapiens, UniProt Q15303); test: Inhibition of ERBB4 relative to control
[27] = target: Serine/threonine-protein kinase Chk2 (Homo sapiens) (UniProt O96017); test: Inhibition of CHEK2 relative to control; conditions: concentration not given here
Chain of Serine/threonine-protein kinase Chk2 (Homo sapiens) (O96017 whole entry): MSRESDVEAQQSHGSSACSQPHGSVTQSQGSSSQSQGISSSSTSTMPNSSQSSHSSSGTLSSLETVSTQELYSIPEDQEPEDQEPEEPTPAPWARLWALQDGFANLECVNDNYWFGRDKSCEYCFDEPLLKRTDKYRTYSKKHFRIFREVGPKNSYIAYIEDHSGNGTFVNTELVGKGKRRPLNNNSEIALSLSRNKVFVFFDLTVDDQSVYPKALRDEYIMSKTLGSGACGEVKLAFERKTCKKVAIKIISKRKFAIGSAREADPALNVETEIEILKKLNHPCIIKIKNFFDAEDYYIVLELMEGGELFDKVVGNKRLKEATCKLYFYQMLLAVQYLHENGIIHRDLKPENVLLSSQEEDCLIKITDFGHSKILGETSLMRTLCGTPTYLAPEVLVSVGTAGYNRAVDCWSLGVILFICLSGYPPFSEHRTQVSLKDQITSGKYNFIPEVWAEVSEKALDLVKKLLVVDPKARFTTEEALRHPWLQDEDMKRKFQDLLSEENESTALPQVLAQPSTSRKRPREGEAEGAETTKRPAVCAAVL

[28] = target: Mitogen-activated protein kinase 1 (Homo sapiens) (UniProt P28482); test: Inhibition of MAPK1 relative to control; conditions: concentration not given here
Chain of Mitogen-activated protein kinase 1 (Homo sapiens) (P28482 whole entry): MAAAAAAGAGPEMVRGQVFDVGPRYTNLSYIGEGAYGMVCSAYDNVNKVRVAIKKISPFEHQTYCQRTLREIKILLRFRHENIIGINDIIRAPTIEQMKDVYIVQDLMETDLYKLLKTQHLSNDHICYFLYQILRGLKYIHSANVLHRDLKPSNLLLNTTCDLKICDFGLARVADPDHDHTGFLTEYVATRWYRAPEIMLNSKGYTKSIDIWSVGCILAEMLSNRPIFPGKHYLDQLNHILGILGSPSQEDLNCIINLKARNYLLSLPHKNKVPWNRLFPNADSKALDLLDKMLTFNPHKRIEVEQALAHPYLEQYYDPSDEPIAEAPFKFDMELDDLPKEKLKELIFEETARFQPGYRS

Mus musculus [29] = test: Antiarthritic activity in DBA/1 JBomTac mouse collagen-induced arthritis model assessed as inhibition of disease progression at 3 mg/kg, po qd measured on day 5 to 22; type: functional, organism-based; parameters: dose 3 mg/kg; outline: as §2
[30] = target: Tyrosine-protein kinase HCK (Homo sapiens) (UniProt P08631); test: Inhibition of HCK relative to control; conditions: concentration not given here
Chain of Tyrosine-protein kinase HCK (Homo sapiens) (P08631 2-526 limits assumed): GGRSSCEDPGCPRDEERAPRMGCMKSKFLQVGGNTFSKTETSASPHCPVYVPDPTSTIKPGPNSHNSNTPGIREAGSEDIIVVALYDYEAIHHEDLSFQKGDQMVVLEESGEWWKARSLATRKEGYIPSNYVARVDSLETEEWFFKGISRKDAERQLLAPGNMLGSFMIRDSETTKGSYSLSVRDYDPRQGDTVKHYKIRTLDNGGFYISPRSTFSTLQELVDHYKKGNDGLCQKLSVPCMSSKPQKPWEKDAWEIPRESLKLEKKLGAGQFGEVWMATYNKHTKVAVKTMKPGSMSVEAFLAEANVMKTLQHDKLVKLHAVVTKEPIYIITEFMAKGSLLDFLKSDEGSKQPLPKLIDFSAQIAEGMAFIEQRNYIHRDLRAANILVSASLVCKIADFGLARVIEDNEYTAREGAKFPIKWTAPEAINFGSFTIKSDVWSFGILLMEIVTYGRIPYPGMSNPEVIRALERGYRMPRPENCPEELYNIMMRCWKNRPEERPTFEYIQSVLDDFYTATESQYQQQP

Cc1ccccc1Nc1nc2cc(F)c(N(C)C(=O)/C=C/CN(C)C)cc2n2cncc12
inhibition [1]: 8%
inhibition [2]: 4%
IC50 [3]: 892 nM
inhibition ([3]; concentration not given here): 40%
IC50 [4]: 16 nM
inhibition ([4]; concentration not given here): 109%
IC50 (Ephrin type-A receptor 8): 434 nM
inhibition [5]: 54%
bioavailability [6]: 34%
inhibition [7]: -5%
inhibition [8]: 1%
inhibition [9]: -2%
IC50 [10]: 109 nM
inhibition [11]: 0%
Activity (Mus musculus [12]): Active
inhibition [13]: 7%
IC50 (Ephrin type-B receptor 3): 350 nM
inhibition [14]: 50%
inhibition [15]: 6%
inhibition [16]: 6%
inhibition [17]: 19%
inhibition [18]: 8%
inhibition [19]: 19%
half-life [20]: 1.5 h
EC50 [21]: > 10000 nM
inhibition [22]: 18%
inhibition [23]: 0%
inhibition [24]: 15%
inhibition (Mus musculus [25]): Dose-dependent effect
IC50 [26]: 43.7 nM
inhibition [27]: 19%
inhibition [28]: -4%
Activity (Mus musculus [29]): Active
inhibition [30]: 5%
